ChEMBL document CHEMBL5303300, “EUbOPEN Chemogenomics Library - Multiplex” (2023)
Values joined by “and” are separate entries in the source; they are usually repeats but may differ in a detail not shown here. Identical values can stand only once.

Tested on: Fibroblast
Test: Multiplex assay against human fibroblast
Assay type: toxicity, cell-based
Conditions: number of replicates 2
In short: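 Compound was added to live cells that had been stained at seeding with Hoechst33342, BioTracker Green Microtubule Cytoskeleton Dye, MitoTracker Red and Annexin V Alexa Fluor 680, and imaging followed on a CQ1 microscope at 37°C and 5% CO2. CellPathfinder machine-learning gating divided cells into Hoechst high-intensity objects or normal cells, normal cells into healthy, pyknosed or fragmented nuclei, and pyknosed cells into mitotic or apoptotic. Tubulin, mitochondrial-mass and membrane-permeability phenotypes are per cents of healthy-nucleus cells.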

[1] = 12 h, 1 µM, compound concentration 1 uM
[2] = 12 h, 10 µM, compound concentration 10 uM
[3] = 24 h, 1 µM, compound concentration 1 uM
[4] = 24 h, 10 µM, compound concentration 10 uM
[5] = 48 h, 1 µM, compound concentration 1 uM
[6] = 48 h, 10 µM, compound concentration 10 uM

CN[C@@H]1CC[C@@H](c2ccc(Cl)c(Cl)c2)c2ccccc21.Cl
Population Apoptotic (%) [1]: 43% and 37%
Population Fragmented Nuclei (%) [1]: 14% and 18%
Population Healthy Nuclei (%) [1]: 55% and 62%
Population Hoechst High Intensity Objects (%) [1]: 0%
Population Membrane Permeable-Phenotype (%) [1]: 12% and 9%
Population Mitochondria Different-Phenotype (%) [1]: 2% and 0%
Population Mitotic Cells (%) [1]: 56% and 62%
Population Normal (%) [1]: 100% and 99%
Population Pyknosed Nuclei (%) [1]: 29% and 19%
Population Tubulin-Different-Phenotype (%) [1]: 37% and 20%
Total Cell Count [1]: 194
Population Apoptotic (%) [2]: 28% and 53%
Population Fragmented Nuclei (%) [2]: 17% and 15%
Population Healthy Nuclei (%) [2]: 56% and 55%
Population Hoechst High Intensity Objects (%) [2]: 0%
Population Membrane Permeable-Phenotype (%) [2]: 11% and 8%
Population Mitochondria Different-Phenotype (%) [2]: 10% and 14%
Population Mitotic Cells (%) [2]: 71% and 46%
Population Normal (%) [2]: 100% and 99%
Population Pyknosed Nuclei (%) [2]: 26% and 28%
Population Tubulin-Different-Phenotype (%) [2]: 82% and 77%
Population Apoptotic (%) [3]: 43% and 40%
Population Fragmented Nuclei (%) [3]: 16% and 17%
Population Healthy Nuclei (%) [3]: 57% and 65%
Population Hoechst High Intensity Objects (%) [3]: 0% and 1%
Population Membrane Permeable-Phenotype (%) [3]: 8% and 2%
Population Mitochondria Different-Phenotype (%) [3]: 1% and 4%
Population Mitotic Cells (%) [3]: 56% and 60%
Population Normal (%) [3]: 99% and 98%
Population Pyknosed Nuclei (%) [3]: 25% and 16%
Population Tubulin-Different-Phenotype (%) [3]: 39% and 19%
Population Apoptotic (%) [4]: 53% and 65%
Population Fragmented Nuclei (%) [4]: 13% and 15%
Population Healthy Nuclei (%) [4]: 56% and 53%
Population Hoechst High Intensity Objects (%) [4]: 0%
Population Membrane Permeable-Phenotype (%) [4]: 7% and 5%
Population Mitochondria Different-Phenotype (%) [4]: 29% and 49%
Population Mitotic Cells (%) [4]: 46% and 34%
Population Normal (%) [4]: 100% and 99%
Population Pyknosed Nuclei (%) [4]: 30% and 32%
Population Tubulin-Different-Phenotype (%) [4]: 89% and 88%
Total Cell Count [4]: 212 and 201
Population Apoptotic (%) [5]: 78% and 55%
Population Fragmented Nuclei (%) [5]: 21% and 22%
Population Healthy Nuclei (%) [5]: 60% and 64%
Population Hoechst High Intensity Objects (%) [5]: 0%
Population Membrane Permeable-Phenotype (%) [5]: 2% and 3%
Population Mitochondria Different-Phenotype (%) [5]: 0%
Population Mitotic Cells (%) [5]: 21% and 44%
Population Normal (%) [5]: 99%
Population Pyknosed Nuclei (%) [5]: 17% and 12%
Population Apoptotic (%) [6]: 75% and 88%
Population Fragmented Nuclei (%) [6]: 12% and 14%
Population Healthy Nuclei (%) [6]: 66% and 51%
Population Hoechst High Intensity Objects (%) [6]: 1% and 0%
Population Membrane Permeable-Phenotype (%) [6]: 11% and 1%
Population Mitochondria Different-Phenotype (%) [6]: 40% and 47%
Population Mitotic Cells (%) [6]: 24% and 11%
Population Normal (%) [6]: 98% and 100%
Population Pyknosed Nuclei (%) [6]: 21% and 34%
Population Tubulin-Different-Phenotype (%) [6]: 84% and 69%
Total Cell Count [6]: 196

COCCN1CCN(CCn2ccc(Nc3ncc4c(n3)-c3c(nn(C)c3-c3ccccc3)C[C@H]4C)n2)CC1
Population Apoptotic (%) [1]: 48% and 20%
Population Fragmented Nuclei (%) [1]: 9% and 8%
Population Healthy Nuclei (%) [1]: 73% and 72%
Population Hoechst High Intensity Objects (%) [1]: 0%
Population Membrane Permeable-Phenotype (%) [1]: 4% and 8%
Population Mitochondria Different-Phenotype (%) [1]: 0% and 1%
Population Mitotic Cells (%) [1]: 51% and 79%
Population Normal (%) [1]: 100%
Population Pyknosed Nuclei (%) [1]: 16% and 19%
Population Tubulin-Different-Phenotype (%) [1]: 16% and 12%
Total Cell Count [1]: 202 and 275
Population Apoptotic (%) [2]: 32% and 46%
Population Fragmented Nuclei (%) [2]: 13% and 20%
Population Healthy Nuclei (%) [2]: 57% and 61%
Population Hoechst High Intensity Objects (%) [2]: 0%
Population Membrane Permeable-Phenotype (%) [2]: 12% and 5%
Population Mitochondria Different-Phenotype (%) [2]: 2%
Population Mitotic Cells (%) [2]: 67% and 53%
Population Normal (%) [2]: 99%
Population Pyknosed Nuclei (%) [2]: 29% and 18%
Population Tubulin-Different-Phenotype (%) [2]: 58% and 32%
Total Cell Count [2]: 222 and 175
Population Apoptotic (%) [3]: 51% and 44%
Population Fragmented Nuclei (%) [3]: 10% and 11%
Population Healthy Nuclei (%) [3]: 72% and 69%
Population Hoechst High Intensity Objects (%) [3]: 0%
Population Membrane Permeable-Phenotype (%) [3]: 5% and 4%
Population Mitochondria Different-Phenotype (%) [3]: 0%
Population Mitotic Cells (%) [3]: 48% and 55%
Population Normal (%) [3]: 99%
Population Pyknosed Nuclei (%) [3]: 16% and 19%
Population Tubulin-Different-Phenotype (%) [3]: 14% and 10%
Total Cell Count [3]: 188 and 271
Population Apoptotic (%) [4]: 57% and 51%
Population Fragmented Nuclei (%) [4]: 13% and 16%
Population Healthy Nuclei (%) [4]: 59% and 64%
Population Hoechst High Intensity Objects (%) [4]: 1% and 0%
Population Membrane Permeable-Phenotype (%) [4]: 7% and 3%
Population Mitochondria Different-Phenotype (%) [4]: 4% and 5%
Population Mitotic Cells (%) [4]: 42% and 48%
Population Normal (%) [4]: 98% and 100%
Population Pyknosed Nuclei (%) [4]: 27% and 19%
Population Tubulin-Different-Phenotype (%) [4]: 53% and 29%
Total Cell Count [4]: 201 and 173
Population Apoptotic (%) [5]: 52% and 60%
Population Fragmented Nuclei (%) [5]: 10% and 12%
Population Healthy Nuclei (%) [5]: 74% and 72%
Population Hoechst High Intensity Objects (%) [5]: 0%
Population Membrane Permeable-Phenotype (%) [5]: 6% and 4%
Population Mitochondria Different-Phenotype (%) [5]: 0%
Population Mitotic Cells (%) [5]: 48% and 39%
Population Normal (%) [5]: 100% and 99%
Population Pyknosed Nuclei (%) [5]: 14% and 15%
Population Tubulin-Different-Phenotype (%) [5]: 12% and 6%
Total Cell Count [5]: 171 and 271
Population Apoptotic (%) [6]: 63% and 46%
Population Fragmented Nuclei (%) [6]: 16% and 15%
Population Healthy Nuclei (%) [6]: 65% and 66%
Population Hoechst High Intensity Objects (%) [6]: 0%
Population Membrane Permeable-Phenotype (%) [6]: 8% and 6%
Population Mitochondria Different-Phenotype (%) [6]: 3% and 8%
Population Mitotic Cells (%) [6]: 36% and 53%
Population Normal (%) [6]: 99%
Population Pyknosed Nuclei (%) [6]: 18% and 17%
Population Tubulin-Different-Phenotype (%) [6]: 43% and 17%
Total Cell Count [6]: 201 and 161

Cc1ccc(C(=O)Nc2cc(N3CCN(C)CC3)cc(C(F)(F)F)c2)cc1-n1cc(-c2cnn(C)c2C)nn1.Cl
Population Apoptotic (%) [1]: 40% and 42%
Population Fragmented Nuclei (%) [1]: 6% and 16%
Population Healthy Nuclei (%) [1]: 48% and 59%
Population Hoechst High Intensity Objects (%) [1]: 0%
Population Membrane Permeable-Phenotype (%) [1]: 20% and 12%
Population Mitochondria Different-Phenotype (%) [1]: 2%
Population Mitotic Cells (%) [1]: 59% and 57%
Population Normal (%) [1]: 100%
Population Pyknosed Nuclei (%) [1]: 44% and 24%
Population Tubulin-Different-Phenotype (%) [1]: 35% and 32%
Total Cell Count [1]: 165 and 172
Population Apoptotic (%) [2]: 61% and 35%
Population Fragmented Nuclei (%) [2]: 17% and 18%
Population Healthy Nuclei (%) [2]: 51% and 62%
Population Hoechst High Intensity Objects (%) [2]: 0% and 1%
Population Membrane Permeable-Phenotype (%) [2]: 12% and 11%
Population Mitochondria Different-Phenotype (%) [2]: 4% and 7%
Population Mitotic Cells (%) [2]: 38% and 64%
Population Normal (%) [2]: 99% and 98%
Population Pyknosed Nuclei (%) [2]: 30% and 19%
Population Tubulin-Different-Phenotype (%) [2]: 85% and 70%
Total Cell Count [2]: 198 and 294
Population Apoptotic (%) [3]: 65% and 41%
Population Fragmented Nuclei (%) [3]: 10% and 17%
Population Healthy Nuclei (%) [3]: 46% and 59%
Population Hoechst High Intensity Objects (%) [3]: 0%
Population Membrane Permeable-Phenotype (%) [3]: 7% and 4%
Population Mitochondria Different-Phenotype (%) [3]: 7%
Population Mitotic Cells (%) [3]: 34% and 58%
Population Normal (%) [3]: 99% and 100%
Population Pyknosed Nuclei (%) [3]: 42% and 23%
Population Tubulin-Different-Phenotype (%) [3]: 36% and 35%
Total Cell Count [3]: 150 and 176
Population Apoptotic (%) [4]: 68% and 63%
Population Fragmented Nuclei (%) [4]: 16% and 17%
Population Healthy Nuclei (%) [4]: 57% and 59%
Population Hoechst High Intensity Objects (%) [4]: 0% and 1%
Population Membrane Permeable-Phenotype (%) [4]: 7% and 5%
Population Mitochondria Different-Phenotype (%) [4]: 12% and 15%
Population Mitotic Cells (%) [4]: 31% and 36%
Population Normal (%) [4]: 99% and 98%
Population Pyknosed Nuclei (%) [4]: 25% and 23%
Population Tubulin-Different-Phenotype (%) [4]: 76% and 58%
Total Cell Count [4]: 261 and 279
Population Apoptotic (%) [5]: 76% and 68%
Population Fragmented Nuclei (%) [5]: 15% and 18%
Population Healthy Nuclei (%) [5]: 49% and 66%
Population Hoechst High Intensity Objects (%) [5]: 0% and 1%
Population Membrane Permeable-Phenotype (%) [5]: 2%
Population Mitochondria Different-Phenotype (%) [5]: 5%
Population Mitotic Cells (%) [5]: 23% and 32%
Population Normal (%) [5]: 100% and 98%
Population Pyknosed Nuclei (%) [5]: 34% and 15%
Population Tubulin-Different-Phenotype (%) [5]: 32% and 19%
Total Cell Count [5]: 161 and 167
Population Apoptotic (%) [6]: 84% and 82%
Population Fragmented Nuclei (%) [6]: 19%
Population Healthy Nuclei (%) [6]: 59% and 63%
Population Hoechst High Intensity Objects (%) [6]: 3% and 4%
Population Membrane Permeable-Phenotype (%) [6]: 5% and 6%
Population Mitochondria Different-Phenotype (%) [6]: 10%
Population Mitotic Cells (%) [6]: 15% and 17%
Population Normal (%) [6]: 96% and 95%
Population Pyknosed Nuclei (%) [6]: 21% and 17%
Population Tubulin-Different-Phenotype (%) [6]: 68% and 54%
Total Cell Count [6]: 226 and 303
